Source: ChEMBL document CHEMBL2093137, “WHO-TDR NTD Screening”
In brackets after ≈: the same amount, converted by molar mass.

Key:
Trypanosoma cruzi = assay: WHO-TDR: Chagas disease; format: functional, organism-based, Homo sapiens; conditions: MRC5
How it was run: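 Whole-organism screen of a 10,000-compound diverse library from Life Chemicals, filtered for drug-likeness and reactive groups, against intracellular amastigotes of Trypanosoma cruzi Tulahuen CL2 beta-galactosidase strain grown in MRC-5SV2 human lung fibroblast host cells. The assay followed previously published standard procedures, with a reference drug as positive control. Antiparasitic potency is reported as IC50.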

Onchocerca ochengi [1] = assay: (§1) WHO-TDR: Onchocerciasis; format: functional; set-up: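 at 12.5 µM on microfilariae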
How it was run: (§2)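 Values are reported as percent inhibition and as IC50. They come from a whole-organism screen of a 10,000-compound diverse Life Chemicals library against microfilariae of Onchocerca ochengi or Onchocerca lienalis. The screen followed previously published standard procedures, with reference drugs as positive controls.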

Leishmania infantum = assay: WHO-TDR: Leishmaniasis; format: functional, organism-based, Mus musculus; conditions: Macrophage
How it was run: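 Following previously published standard procedures, a whole-organism screen was run on Leishmania infantum MHOM/MA(BE)/67 amastigotes within murine peritoneal macrophages, with a reference drug as positive control. The 10,000 compounds tested formed a diverse Life Chemicals library filtered for drug-likeness and reactive groups. Potency against the parasite is reported as IC50.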

Schistosoma mansoni = assay: WHO-TDR: Schistosomiasis; format: functional; set-up: concentration or dose not given beside the values
How it was run: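 Values are reported as percent inhibition and IC50. They come from a whole-organism screen of a 10,000-compound diverse Life Chemicals library against larval and/or adult worms of Schistosoma mansoni, Puerto Rican strain. The library had been filtered for drug-likeness and reactive groups.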

Onchocerca ochengi [2] = assay: as §1; format: functional; set-up: concentration or dose not given beside the values; how it was run: as §2; remark: listed apart in the source
[3] = WHO-TDR: Cytotoxicity; format: toxicity, cell-based; conditions: human, MRC5 cells
Plasmodium falciparum K1 = assay: WHO-TDR: Malaria; format: functional, organism-based, Homo sapiens; conditions: Erythrocyte
How it was run: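 Following previously published standard procedures, with a reference drug serving as positive control, compounds were tested on the Plasmodium falciparum K1 strain inside human red blood cells. The 10,000-compound diverse set came from Life Chemicals after filtering for drug-likeness and reactive groups. Potency against the parasite appears as IC50.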

[4] = system: Trypanosoma brucei brucei; assay: WHO-TDR: Human African Trypanosomiasis (HAT); format: functional, organism-based; conditions: Squib-427
How it was run: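 Bloodstream forms of the Trypanosoma brucei Squib 427 strain were tested in a whole-organism screen with a diverse library from Life Chemicals of 10,000 compounds. Before screening, the library was filtered for drug-likeness and for reactive groups. The assay used previously published standard procedures and included reference drugs as positive controls. Potency against the parasite is expressed as IC50.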

SMILES | IC50 (Leishmania infantum) [µg/mL] | IC50 (Plasmodium falciparum K1) [µg/mL] | IC50 [4] [µg/mL] | IC50 (Trypanosoma cruzi) [µg/mL] | % Inhibition (Onchocerca ochengi [1]) [%] | % Inhibition (Schistosoma mansoni) [%] | % Inhibition (Onchocerca ochengi [2]) [%] | IC50 [3] [µg/mL]
C=CCN1C(=O)C(C)(C)COc2ccc(NS(=O)(=O)c3ccc4c(c3)CCCC4)cc21 | 4.28 (≈ 9.71 µM) | > 13.2 | > 13.2 | 11.4 (≈ 26 µM) | 0 | 0 | 100 | > 13.2
CCc1ccc2nc(N(CCN(CC)CC)C(=O)Cc3ccc4c(c3)OCO4)sc2c1 | 7.4 (≈ 16.8 µM) | 4.52 (≈ 10.3 µM) | 0.457 (≈ 1.04 µM) | 3.61 (≈ 8.21 µM) | 0 | 0 | 0 | > 14.3
CCN(CC)CCN(C(=O)Cc1ccc2c(c1)OCO2)c1nc2c(C)cc(C)cc2s1 | 7.4 (≈ 16.8 µM) | 4.32 (≈ 9.83 µM) | 0.452 (≈ 1.03 µM) | 4.58 (≈ 10.4 µM) | 0 | 0 | 0 | 11.2 (≈ 25.4 µM)
CCN(CC)CCN(C(=O)Cc1ccc2c(c1)OCO2)c1nc2c(C)c(C)ccc2s1 | > 14.3 | 8.03 (≈ 18.3 µM) | 0.452 (≈ 1.03 µM) | 9.51 (≈ 21.6 µM) | 0 | 0 | 0 | > 14.3
O=C(Cc1csc(NS(=O)(=O)c2ccc(Cl)cc2)n1)Nc1ccc(F)c(F)c1 | > 13.3 | > 13.3 | > 13.3 | > 13.3 | 0 | 0 | 100 | > 13.3
CCOC(=O)c1ccccc1NC(=O)CSc1ncc(-c2ccccc2)[nH]1 | > 11.4 | > 11.4 | > 11.4 | > 11.4 | 0 | 0 | 100 | > 11.4
O=C(CSc1ncc(-c2ccccc2)[nH]1)N1CCCc2ccccc21 | > 10.5 | > 10.5 | > 10.5 | > 10.5 | 0 | 0 | 100 | > 10.5
O=C(CSc1ncc(-c2ccccc2)[nH]1)Nc1cc(C(F)(F)F)ccc1Cl | > 12.4 | > 12.4 | > 12.4 | > 12.4 | 0 | 0 | 100 | > 12.4
O=C(CSc1nc(CC(=O)N2CCN(c3ccccc3F)CC2)cs1)Nc1ccc(F)cc1 | > 14.7 | > 14.7 | > 14.7 | > 14.7 | 0 | 0 | 100 | > 14.7

The next lines start with results.

IC50 (Leishmania infantum) [µg/mL] | IC50 (Plasmodium falciparum K1) [µg/mL] | IC50 [4] [µg/mL] | SMILES | IC50 (Trypanosoma cruzi) [µg/mL] | % Inhibition (Onchocerca ochengi [1]) [%] | % Inhibition (Schistosoma mansoni) [%] | % Inhibition (Onchocerca ochengi [2]) [%] | IC50 [3] [µg/mL]
> 13.3 | > 13.3 | > 13.3 | C=CCN1C(=O)C(C)(C)COc2ccc(NS(=O)(=O)c3ccc4c(c3)OCCO4)cc21 | > 13.3 | 0 | 0 | 100 | > 13.3
3.69 (≈ 9.71 µM) | > 11.4 | 3.08 (≈ 8.08 µM) | CCc1ccc(S(=O)(=O)Nc2ccc3c(c2)NC(=O)C(C)(C)CO3)s1 | 3.45 (≈ 9.08 µM) | 60 | 0 | 100 | > 11.4
> 9.37 | 3.66 (≈ 11.7 µM) | 6.82 (≈ 21.8 µM) | CC(C)S(=O)(=O)Nc1ccc2c(c1)NC(=O)C(C)(C)CO2 | 3.93 (≈ 12.6 µM) | 0 | 0 | 100 | > 9.37
> 11.9 | > 11.9 | 6.16 (≈ 15.5 µM) | CC1(C)COc2ccc(NS(=O)(=O)c3cccc4ccccc34)cc2NC1=O | > 11.9 | 0 | 0 | 100 | > 11.9
> 11.8 | > 11.8 | 3.89 (≈ 9.85 µM) | Cc1ccc(Cl)cc1S(=O)(=O)Nc1ccc2c(c1)NC(=O)C(C)(C)CO2 | 3.95 (≈ 10 µM) | 0 | 0 | 100 | > 11.8
